For series [1], the system named is Leishmania donovani. Briefly: Antileishmanial activity against Leishmania donovani MHOM/IN/80/Dd8 promastigotes assessed as reduction in promastigotes viability incubated for 24 hrs by resazurin-based alamar blue dye assay. The series is classed as functional, organism-based. The following applies: MHOM/IN/80/Dd8, 24 h. Put shortly:
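L. donovani DD8 promastigotes, exponential phase, in M199 with 10% heat-inactivated FBS at 24 ± 1 °C, 5×10^6 cells per well. Exposed 24 h to 100, 50, 25, 12.5 and 6.25 μM (1 mM DMSO stocks). Viability read with resazurin (Alamar Blue, 20 μg ml^-1 final), excitation 550 nm and emission 590 nm. Amphotericin B standard. IC50 from curve fit; mean ± SD of three independent experiments.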
(The colour change of resazurin is a common sign of viable cells or microbes.)

Series [2] concerns J774.A1. Briefly: Cytotoxicity against mouse J774.A1 cells assessed as reduction in viability at 30 uM incubated for 20 hrs by MTT assay. In kind it is toxicity, cell-based. The following applies: j774.a1, 20 h. Put shortly: (§1)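 J774A.1 murine macrophages in DMEM, 2×10^4 cells per well, adhered overnight. Treated in triplicate at 100, 50, 30, 20 and 10 μM with 0.1% final DMSO (DMSO negative control, amphotericin B positive control) for 20 h. MTT (2.5 mg ml^-1 in PBS) added for 4 h at 37 °C, formazan dissolved in DMSO, OD 570 nm. CC50 from curve fit; mean ± SD of three independent experiments.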
In general terms: Formazan colour is commonly taken as a measure of viable cells.

Series [3] in a line: Cytotoxicity against mouse J774.A1 cells assessed as reduction in viability incubated for 20 hrs by MTT assay. In kind it is toxicity, cell-based. In a few lines:
as §1

In series [4] the test system is J774.A1. Description: Cytotoxicity against mouse J774.A1 cells assessed as reduction in viability at 50 uM incubated for 20 hrs by MTT assay. In kind it is toxicity, cell-based. The following applies: j774.a1, 20 h. Put shortly:
as §1

In series [5] the test system is Leishmania donovani. Briefly: Inhibition of recombinant Leishmania donovani DNA topoisomerase IB mediated relaxation activity expressed in Escherichia coli BL21 (DE3) cells using supercoiled pHOT1 DNA as substrate at 500 uM incubated for 25 mins by EtBr staining based agarose gel electrophoresis analysis. Put shortly: (§2)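 His-tagged LdTopILS expressed from pET16b plasmids in E. coli BL21(DE3) (0.5 mM IPTG, 22 °C, 12 h) and Ni-NTA purified. Enzyme mixed with supercoiled pHOT1 at 3:1 molar ratio in 25 mM Tris-Cl pH 7.5, 5% glycerol, 50 mM KCl, 0.5 mM DTT, 10 mM MgCl2, 30 μg ml^-1 BSA for 25 min at 37 °C. Controls: CPT 60 μM and DMSO 4% v/v. Products run on 1% agarose, EtBr stained, relaxed vs supercoiled quantified.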

For series [6], the system named is J774.A1. Description: Cytotoxicity against mouse J774.A1 cells assessed as reduction in viability at 20 uM incubated for 20 hrs by MTT assay. In kind it is toxicity, cell-based. The following applies: j774.a1, 20 h. In a few lines: as §1
The test system of series [7] is J774.A1. Description: Cytotoxicity against mouse J774.A1 cells assessed as reduction in viability at 10 uM incubated for 20 hrs by MTT assay. The series is classed as toxicity, cell-based. The following applies: j774.a1, 20 h. In a few lines:
as §1

Series [8] has as its system Leishmania donovani. Description: Inhibition of recombinant Leishmania donovani DNA topoisomerase IB mediated relaxation activity expressed in Escherichia coli BL21 (DE3) cells using supercoiled pHOT1 DNA as substrate at 60 uM incubated for 25 mins by EtBr staining based agarose gel electrophoresis analysis. In a few lines: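 LdTopILS was co-expressed from pET16bLdTOP1L and pET16bLdTOP1S in E. coli BL21(DE3), induced with 0.5 mM IPTG at OD600 0.6 for 12 h at 22 °C, and Ni-NTA purified. Enzyme and supercoiled pHOT1 (3:1 molar) ran 25 min at 37 °C in 25 mM Tris-Cl pH 7.5, 5% glycerol, 50 mM KCl, 0.5 mM DTT, 10 mM MgCl2, 30 µg/ml BSA. DMSO 4% v/v was the solvent control. Relaxed versus supercoiled bands were quantified on 1% agarose with EtBr.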

For series [9], the system named is Leishmania donovani. Briefly: Inhibition of recombinant Leishmania donovani DNA topoisomerase IB mediated relaxation activity expressed in Escherichia coli BL21 (DE3) cells using supercoiled pHOT1 DNA as substrate at 500 uM incubated for 25 mins by EtBr staining based agarose gel electrophoresis analysis relative to control. Put shortly: as §2
For series [10], the system named is Leishmania donovani. Description: Inhibition of recombinant Leishmania donovani DNA topoisomerase IB mediated relaxation activity expressed in Escherichia coli BL21 (DE3) cells using supercoiled pHOT1 DNA as substrate at 400 uM incubated for 25 mins by EtBr staining based agarose gel electrophoresis analysis relative to control. In a few lines:
as §2

SMILES strings stand for the structures. Active and inactive are the calls of the source. No cut-off for these calls is given here.

For the compound `O=[N+]([O-])c1ccc(C(c2c[nH]c3ccccc23)c2c[nH]c3ccccc23)cc1`, in [1], the 50% inhibitory concentration (IC50) is above 100 µM.
Consider `Fc1ccc2[nH]cc(C(c3ccc(Cl)cc3)c3c[nH]c4ccc(F)cc34)c2c1`, for which the Activity stood at 32.04% in series [2], 26.14% in series [4], 33.53% in series [6] and 40.15% in series [7]. Besides, in [3], the cytotoxic concentration (CC50) at 20 h was 4.51 µM. In series [1], the half-maximal inhibitory concentration (IC50) came to 31.4 µM. For the same compound, the inhibition entry in series [5] was “inactive”.
Turning to `CC[C@@]1(O)C(=O)OCc2c1cc1n(c2=O)Cc2cc3ccccc3nc2-1`, in series [8], the inhibition entry is “Active”.
Turning to `CC(=O)OC[C@H]1O[C@@H](n2ccc3cc(Br)ccc32)[C@H](OC(C)=O)[C@@H](OC(C)=O)[C@@H]1OC(C)=O`, the inhibition in series [9] is above 90%.
For `Brc1ccc(C(c2c[nH]c3ccccc23)c2c[nH]c3ccccc23)cc1`, in series [1], the 50% inhibitory concentration (IC50) worked out at 47 µM. The inhibition result in [5] is “inactive”.
In the case of `Clc1ccc(C(c2c[nH]c3ccc(Br)cc23)c2c[nH]c3ccc(Br)cc23)cc1`, in series [1], the IC50 stood at 41.8 µM. Also, the inhibition result in series [5] was “inactive”.
Regarding `OC[C@H]1O[C@@H](n2cc(C(c3ccc(F)cc3)c3cn([C@@H]4O[C@H](CO)[C@@H](O)[C@@H](O)[C@H]4O)c4ccc(Br)cc34)c3cc(Br)ccc32)[C@H](O)[C@H](O)[C@@H]1O` (some centres undefined), the Activity was 70.11% in series [2], 69.77% in series [4], 81.05% in [6] and 96.25% in series [7]. Also, in series [3], the cytotoxic concentration (CC50) at 20 h came out at 89.2 µM. In addition, the inhibition in [9] and in [10] was 100% in each case. In series [1], the IC50 was determined as 27.9 µM.
In the case of `Clc1ccc2c(C(c3ccc(Br)cc3)c3c[nH]c4cc(Cl)ccc34)c[nH]c2c1`, the IC50 in [1] is 74.3 µM.
Still for that read-out and setting: the same measure for `Fc1ccc(C(c2c[nH]c3cc(Cl)ccc23)c2c[nH]c3cc(Cl)ccc23)cc1`: above 100 µM.
`C[C@@H]1[C@H](O)[C@@H](C)/C=C/C=C/C=C/C=C/C=C/C=C/C=C/[C@H](O[C@@H]2O[C@H](C)[C@@H](O)[C@H](N)[C@@H]2O)C[C@@H]2O[C@](O)(C[C@@H](O)C[C@@H](O)[C@H](O)CC[C@@H](O)C[C@@H](O)CC(=O)O[C@H]1C)C[C@H](O)[C@H]2C(=O)O` [AMPHOTERICIN B]: the IC50 in series [1] worked out at 0.4 µM.
`CC(=O)OC[C@H]1O[C@@H](n2cc(C(c3ccc(F)cc3)c3cn([C@@H]4O[C@H](COC(C)=O)[C@@H](OC(C)=O)[C@H](OC(C)=O)[C@H]4OC(C)=O)c4ccc(Br)cc34)c3cc(Br)ccc32)[C@H](OC(C)=O)[C@@H](OC(C)=O)[C@@H]1OC(C)=O`: the inhibition in [9] and in series [10] was 100% throughout. Moreover, in series [1], the IC50 is 29.1 µM.
`OC[C@H]1O[C@@H](n2ccc3cc(Br)ccc32)[C@H](O)[C@@H](O)[C@@H]1O`: the inhibition in [9] is above 90%.
For `Cc1ccc(C(c2c[nH]c3ccc(Br)cc23)c2c[nH]c3ccc(Br)cc23)cc1`, the IC50 in series [1] was found to be 59.2 µM.
With `O=[N+]([O-])c1ccc(C(c2c[nH]c3cc(Cl)ccc23)c2c[nH]c3cc(Cl)ccc23)cc1`, in series [1], the IC50 was 48.4 µM.
As to `CSc1ccc(C(c2c[nH]c3ccc(Br)cc23)c2c[nH]c3ccc(Br)cc23)cc1`, the IC50 in [1] was above 100 µM.
In the case of `Clc1ccc(C(c2c[nH]c3ccccc23)c2c[nH]c3ccccc23)cc1`, the half-maximal inhibitory concentration (IC50) in [1] is 57.1 µM.
On to `Brc1ccc(C(c2c[nH]c3ccc(Br)cc23)c2c[nH]c3ccc(Br)cc23)cc1`, for which the concentration for half-maximal inhibition (IC50) in [1] is above 100 µM.
On to `O=[N+]([O-])c1ccc(C(c2c[nH]c3ccc(Br)cc23)c2c[nH]c3ccc(Br)cc23)cc1`, for which the IC50 in series [1] came out at 48.5 µM.
For `Cc1ccc(C(c2c[nH]c3ccccc23)c2c[nH]c3ccccc23)cc1`, the IC50 in [1] is 54.3 µM.
`Fc1ccc(C(c2c[nH]c3ccccc23)c2c[nH]c3ccccc23)cc1`: the Activity in series [2] is on record as 19.81%; in series [4] it was 15.89%; in series [6], 20.05%; in [7] it was 26.23%. In [3], the cytotoxic concentration (CC50) at 20 h amounted to 5.71 µM. The IC50 in series [1] stood at 36.2 µM. The inhibition entry in series [5] was “inactive”.
Regarding `CSc1ccc(C(c2c[nH]c3ccccc23)c2c[nH]c3ccccc23)cc1`, the half-maximal inhibitory concentration (IC50) in [1] was above 100 µM.
With `COc1ccc(C(c2c[nH]c3ccc(Br)cc23)c2c[nH]c3ccc(Br)cc23)cc1`, the half-maximal inhibitory concentration (IC50) in series [1] is above 100 µM.
On the same count and under the same terms, the value for `Clc1ccc(C(c2c[nH]c3cc(Cl)ccc23)c2c[nH]c3cc(Cl)ccc23)cc1` was 53.2 µM.
Consider `Fc1ccc(C(c2c[nH]c3ccc(Br)cc23)c2c[nH]c3ccc(Br)cc23)cc1`, for which the Activity in series [2] was found to be 30.34%; in [4], 21.73%; in series [6] it was 34.28%; in series [7], 39.59%. Besides, in [3], the CC50 at 20 h is 4.45 µM. In addition, the IC50 in [1] turned out to be 34.8 µM. For the same compound, in series [5], the inhibition entry is “inactive”.
On to `COc1ccc(C(c2c[nH]c3ccccc23)c2c[nH]c3ccccc23)cc1`, for which the IC50 in series [1] turned out to be 54.9 µM.

The term IC50 denotes the point on the concentration scale where inhibition reaches its midpoint. What is called CC50 is the concentration at which the toxic effect on the cells reaches its halfway point. A word on the inhibition: it is the relative decrease from the control value, in per cent.

Source of the values: ChEMBL document CHEMBL5329188, “Design, synthesis, and biological evaluation of 3,3'-diindolylmethane N-linked glycoconjugate as a leishmanial topoisomerase IB inhibitor with reduced cytotoxicity” (RSC Med Chem, 2023).
